“Also recorded” adds a separate entry of the source. No end group written: not given here. *: point of attachment. pNA = O=[N+]([O-])c1ccc(N*)cc1; Cbz = O=C(OCc1ccccc1)*
Tests used:
[1] = cited from earlier work; for side effects (in words): ref [18], [19]; for duration of action (in words): reference not given
[2] = tested on: apPEP (WT Aeromonus punctata PEP); assay: apPEP enzyme kinetics with chromogenic/fluorescent substrate Z-Gly-Pro-pNA; type: biochemical
Outline: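 Free pNA was read […] to give initial velocities. Km came from a Lineweaver-Burk plot over 31–500 μM substrate. kcat/Km was taken as Vo/SoEo at two or more substrate concentrations.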

DPP4 = conditions: ref [64]; cited from earlier work
PEP = conditions: ref [9]; cited from earlier work
[3] = tested on: apPEP (WT and D622N crystals); assay: Crystal soaking with zPP; type: binding, Aeromonus punctata
Outline: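 Native full-length WT or D622N apPEP (E. coli-expressed, Ni-affinity purified, thrombin-cleaved, SEC) crystallized at 14 °C with 20 mM MES pH 6.5 and PEG. Crystals were cryoequilibrated 1–2 days at 4 °C, soaked overnight at 4 °C, then glutaraldehyde vapour cross-linked for 4 h at 4 °C. Data were collected at 100 K; structures solved by molecular replacement, with inhibitor placed from difference maps.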

## N#C[C@@H]1CCCN1C(=O)CNC12CC3CC(CC(O)(C3)C1)C2 [Galvus]
[1]
  side effects (in words): no significant negative side effects
  duration of action (in words): act transiently

## N[C@@H](CC(=O)N1CCn2c(nnc2C(F)(F)F)C1)Cc1cc(F)c(F)cc1F [Januvia]
[1]
  side effects (in words): no significant negative side effects
  duration of action (in words): act transiently

## Cbz-Gly-Pro-pNA
[2]; 20 mM Tris-HCl (pH 8), 100 mM NaCl, 34 °C
  kcat: 505 s⁻¹
[2]; from initial rates, kcat/Km = Vo/SoEo, substrate 16–62 μM, pH 8, 34 °C
  kcat/Km: 623000 M⁻¹ s⁻¹

## IP10: DPP4 substrate
DPP4
  cleavage efficiency by DPP4 relative to GLP1 (in words): even higher efficiency than GLP1

## angiotensin I-II
PEP
  cleavage by PEP (in words): Cleavage

## benzyloxy-carbonyl-prolyl-prolinal [zPP]
[3]; D622N-zPP structure
  contact with catalytic Ser538 (in words): makes van der Waals contact with the aldehyde group of the inhibitor
[3]; preformed native crystals soaked with 10 mM zPP overnight at 4 °C
  conformational change induced by inhibitor (in words): inducing a conformational change from opened (red) to closed (blue) states; also recorded: induces large scale interdomain closure

## bradykinin: cleaved by PEP (RPPGFSPFR; Bradykinin; UniProt P01042 381-389, looked up)
PEP
  cleavage by PEP (in words): Cleavage

## gastrin-releasing peptide 3–27: DPP4 substrate (LPAGGGTVLTKMYPRGNHWAVGHLM; ends and bridges not checked; UniProt P07492 26-50, looked up, fragment)
DPP4
  cleavage efficiency by DPP4 relative to GLP1 (in words): even higher efficiency than GLP1

## neuropeptide Y: involved in neurogenic inflammation and blood pressure regulation
DPP4
  cleavage efficiency by DPP4 relative to GLP1 (in words): even higher efficiency than GLP1

## stromal cell-derived factor 1α
DPP4
  cleavage efficiency by DPP4 relative to GLP1 (in words): even higher efficiency than GLP1

B1: monocyte-derived chemokine: DPP4 substrate (protein, UniProt O00626 25-93, looked up)
C-C motif chemokine 22: GPYGANMEDSVCCRDYVRYRLPLRVVKHFYWTSDSCPRPGVVLLTFRDKEICADPRVPWVKMILNKLSQ
DPP4
  cleavage efficiency by DPP4 relative to GLP1 (in words): even higher efficiency than GLP1

B2: interferon-inducible T cell α: DPP4 substrate (protein, UniProt O14625 22-94, looked up)
C-X-C motif chemokine 11: FPMFKRGRCLCIGPGVKAVKVADIEKASIMYPSNNCDKIEVIITLKENKGQRCLNPKSKQARLIIKKVERKNF
DPP4
  cleavage efficiency by DPP4 relative to GLP1 (in words): even higher efficiency than GLP1

B3: Mig: DPP4 substrate (protein, UniProt Q07325 23-125, looked up)
C-X-C motif chemokine 9: TPVVRKGRCSCISTNQGTIHLQSLKDLKQFAPSPSCEKIEIIATLKNGVQTCLNPDSADVKELIKKWEKQVSQKKKQKNGKKHQKKKVLKVRKSQRSRQKKTT
DPP4
  cleavage efficiency by DPP4 relative to GLP1 (in words): even higher efficiency than GLP1

Reference: article PMC2898448 (The Journal of Biological Chemistry, 2010)
